Measured values gathered from unrelated publications.
Each line is one published result; the experiments were not run side by side. pEC50, pIC50, pKd, pKi: −log10 of the molar value.
CNR1: Cannabinoid receptor 1 (CNR1, Homo sapiens, UniProt P21554)
HTR2A: 5-hydroxytryptamine receptor 2A (HTR2A, Homo sapiens, UniProt P28223)
Oprm1: Mu-type opioid receptor (Oprm1, Mus musculus, UniProt P42866)
Fatty acid-binding protein, intestinal T55A: Fatty acid-binding protein, intestinal (Homo sapiens, UniProt P12104, T55A)

The pKi of `CC(C)(NC(=O)c1nn(Cc2ccc(C#N)cc2)c2ccccc12)c1cccc(C(N)=O)c1` is reported as 7.01 (CNR1; ligand displacement, radioligand; cell membranes).
`O=c1c2cc(Cl)ccc2[nH]c(=S)n1Cc1cccnc1` gave a pIC50 of 5.59 (HTR2A; cell-free assay).
`CC(C)[C@@H](CN1CCc2ccccc2C1)NC(=O)c1cccc(-c2cccc(O)c2)c1` has a pKi of 5.92 (Oprm1; ligand displacement, radioligand).
The pKd of `Cc1oc(-c2ccccc2)nc1CCOc1cccc2c1ccn2CCC(=O)O` is reported as 4.50 (Fatty acid-binding protein, intestinal T55A; ligand displacement, fluorescence).
With `CC(C)(NC(=O)c1nn(CCCCC(F)(F)F)c2ccccc12)c1cccc(C(N)=O)c1` the pKi was 6.68 (CNR1; ligand displacement, radioligand; cell membranes).
`c1cncc([C@@H]2CCCN2)c1` gave a pKi of 6.48 (Neuronal acetylcholine receptor; alpha4/beta2 (Rattus norvegicus, UniProt P09483+P12390); cell-free assay, radioligand).
With `CC(C)[C@@H](CN1CCc2ccccc2C1)NC(=O)Cc1c[nH]c2ccccc12` the pKi was 5.91 (Oprm1; ligand displacement, radioligand).
The pEC50 of `CCCCC/C=C\C/C=C\C/C=C\Cc1ccccc1CCCC(=O)N[C@H](C)CO` is reported as 6.22 (CNR1; β-arrestin recruitment, agonist).
The pIC50 of `CC[C@H](C)[C@@H](C(=O)N1CCC[C@H]1c1nccs1)N(C)C(=O)[C@H](CC(C)C)N(C)C(=O)[C@H](Cc1ccc(OC)cc1)N(C)C(=O)/C=C(\C)OC` is reported as 4.94 (CNR1; β-arrestin recruitment, antagonist).
`COc1cc2c3c(c1OC)-c1c(OC)ccc(Br)c1CC3N(C)CC2` (stereo not shown) gave a pKi of 6.43 (HTR2A; cell-free assay, radioligand).
With `CC(C)(C#N)CCCn1nc(C(=O)NC(C)(C)c2cccc(C(N)=O)c2)c2ccccc21` the pKi was 6.60 (CNR1; ligand displacement, radioligand; cell membranes).
The pKd of `O=C(O)Cn1c(=O)n(Cc2ccc(Br)cc2F)c(=O)c2ccc(Cl)cc21` is reported as 5.57 (Fatty acid-binding protein, intestinal T55A; ligand displacement, fluorescence).
With `CCOC(=O)c1ccc(OC(=O)CCCCCN=C(N)N)cc1` the pIC50 was 6.80 (Vitamin K-dependent protein C (PROC, Homo sapiens, UniProt P04070); enzyme activity, inhibitor).
`CCCCC/C=C\[C@H](C)/C=C\C/C=C\Cc1ccccc1CCCC(=O)N[C@H](C)CO` gave a pEC50 of 5.79 (CNR1; cAMP, agonist).
`CC(C)(NC(=O)c1nn(CCCCC#N)c2ccccc12)c1cccc(C(N)=O)c1` has a pKi of 6.34 (CNR1; ligand displacement, radioligand; cell membranes).
With `COc1cc2c(cc1OC)CN(CCc1ccc(NC(=O)c3cccc4c(=O)c5cccc(OC)c5[nH]c34)cc1)CC2` the pKi was < 5.00 (Histamine H4 receptor (HRH4, Homo sapiens, UniProt Q9H3N8); cell-free assay).
